# Screening data deposited in PubChem by The Scripps Research Institute Molecular Screening Center.
# ABHD4 inh: inhibits mouse alpha/beta hydrolase domain 4; Q8VD66; purified mABHD4, FP-Rh probe fluorescence polarization; inhibition, % at 8.92 µM; actives 0.54% (n = 370,000);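 active = inhibition exceeding the mean over every tested compound plus 3 SD, cut at about 30% in these data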;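 note: 0% = plate median of compound wells and 100% = S159A mutant with DMSO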
#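 Assay system: wild-type mouse ABHD4 protein; compound: single nominal dose of 8.92 µM, 0.89% DMSO final; schedule: 45 min + 60 min at 25 °C; measured by: FP readout, ex 525 nm / em 598 nm; evaluation: % inhibition of FP-Rh probe binding versus controls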
# HTRA1 inhibitor: inhibitors of human serine peptidase HTRA1; recombinant HTRA1, FP-rhodamine activity-based probe, fluorescence polarization; AID 504803; inhibition, % at 5.96 µM; actives 0.5% (n = 340,000); Q92743; in the data active = inhibition above about 36%;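 note: 0% = enzyme with DMSO and 100% = wells lacking enzyme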
# Target sequence (Q92743 whole entry, looked up): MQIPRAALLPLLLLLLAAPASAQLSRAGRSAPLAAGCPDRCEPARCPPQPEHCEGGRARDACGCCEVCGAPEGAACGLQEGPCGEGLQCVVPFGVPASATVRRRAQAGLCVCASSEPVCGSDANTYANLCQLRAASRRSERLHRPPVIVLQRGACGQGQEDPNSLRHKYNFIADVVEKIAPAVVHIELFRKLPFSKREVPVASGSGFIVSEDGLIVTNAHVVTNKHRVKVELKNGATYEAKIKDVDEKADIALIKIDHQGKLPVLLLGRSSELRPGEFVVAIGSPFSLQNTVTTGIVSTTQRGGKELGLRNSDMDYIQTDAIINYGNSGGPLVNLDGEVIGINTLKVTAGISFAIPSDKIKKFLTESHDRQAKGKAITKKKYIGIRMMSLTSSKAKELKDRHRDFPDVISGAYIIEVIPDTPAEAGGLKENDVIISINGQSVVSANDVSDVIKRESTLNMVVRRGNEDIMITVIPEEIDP
# Fam108B counter: blocks mouse Fam108B hydrolase in RBBP9 counter-screen; AID 1947; inhibition, % at 9.51 µM; recombinant Fam108B, FP-Rh probe fluorescence polarization; actives 0.33% (n = 300,000);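 active = inhibition above the screen mean inhibition plus 3 SD, computed separately per campaign, cut at about 18% in these data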;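 note: inhibitors lower polarization as less probe binds the enzyme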
# PME-1 inh: PME-1 (human) inhibition | AID 2130 | inhibition, % at 5.9 µM | Q9Y570 | actives 0.53% (n = 320,000) | recombinant PME-1, FP-Rh probe fluorescence polarization;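 active = inhibition above the campaign mean of all compounds plus 3 SD, cut at about 26% in these data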;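 note: competitive labeling of PME-1 active site by serine hydrolase directed probe; 0% = PME-1 with DMSO and 100% = wells lacking PME-1 enzyme; inhibitors block probe labeling so polarization falls and inhibition rises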
# TCR CD3 inh: blocks the human TCR-CD3 interaction; TAMRA-labeled TCR probe fluorescence, biochemical; inhibition, % at 9.4 µM; actives 0.37% (n = 360,000); AID 651800; in the data active = inhibition above about 19%;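 note: recombinant mutant TCR 2C K166C tagged with TAMRA read by polarization; 0% = receptor in buffer alone and 100% = receptor with positive control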
# SIAE inh: inhibitors of human sialic acid acetylesterase SIAE; actives 0.69% (n = 370,000); SIAE FP-Rh probe binding, fluorescence polarization; inhibition, % at 9.66 µM;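 active = inhibition above a cutoff: mean of compounds within the control limits plus 3 SD of those, cut at about 17% in these data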;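 note: 0% = plate median of compound wells and 100% = probe without SIAE protein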
# Numbers without * were called inactive; / = no result given. Only some compounds are listed: those with a hit (about 1.8% of all), similar ones and a draw of the others.
SMILES,ABHD4 inh,HTRA1 inhibitor,Fam108B counter,PME-1 inh,TCR CD3 inh,SIAE inh
Cc1ccc(N=C2NC(=O)/C(=C/C=C/c3ccco3)S2)cc1,19,20,5,15,8,14
COc1ccc(OC)c(N/C(C)=C/C(=O)c2ccccc2)c1,1,7,3,1,4,7
CCCc1c(C)[nH]c2ccc(C(=O)O)cc2c1=S,-18,-47,/,/,27*,-8
c1ccc2sc(Nc3nc4cc5c(cc4s3)OCO5)nc2c1,7,-3,3,47*,-8,7
COc1ccccc1NS(=O)(=O)c1cccc(-n2c(O)c(C=Nc3ccccc3C(=O)O)c3ccccc3c2=O)c1,17,-56,18,82*,2,-2
COc1cccc(CNC(=O)CCCc2cn(C)c3ccccc23)c1,-2,-5,-1,134*,0,5
O=C(N/N=C\c1ccc(COc2ccc([N+](=O)[O-])cc2)o1)c1cccc(Cl)c1,1,-27,13,36*,12,4
CC1=CC2C3C(=O)N(c4ccccc4)C(=O)C3C1C(=O)C2(O)C(C)C (configuration not stated),5,/,/,/,-6,0
Cc1ccc(NC2=C/C(=N/S(=O)(=O)c3cccs3)c3ccccc3C2=O)cc1C,7,3,5,4,10,7
CCOc1c(Br)cc(CNc2ccc3c(c2)OCCO3)cc1OC,2,8,5,3,1,29*
Cc1cccnc1C(NC(=O)C1CCN(CCCOc2ccc(F)cc2)CC1)c1ccccc1 (configuration not stated),2,/,/,/,1,2
CCCN(CCC)CCCNC(=O)c1cn(C)c2ccc(S(=O)(=O)N(C)C3CCCCC3)cc2c1=O,-2,-2,1,13,-3,-1
COc1ccc(C2CC(=O)C(c3ccc(C)cc3)=CN2Cc2ccccc2)cc1 (configuration not stated),14,/,/,/,-10,6
C=C(C)COc1ccc(-c2[nH]ncc2-c2ccc(OC)c(OC)c2)c(O)c1,-5,-14,5,29*,-5,3
CN1CCN(NC(=O)c2cc(-c3ccc(Cl)s3)nc3ccccc23)CC1,-4,1,-1,0,-6,0
N#CC1=C(N)C(C#N)(C#N)C(c2cccnc2)C2CC(c3ccccc3)CC=C12 (configuration not stated),/,-4,2,54*,/,/
Cc1ccc(S(=O)(=O)N2CCN(C(=O)COC(=O)COc3cccc(C(F)(F)F)c3)CC2)c(C)c1,2,-4,/,/,7,-3
Cc1cccc(Oc2coc3cc(OC(=O)c4cccs4)ccc3c2=O)c1,-11,69*,-6,1,-6,-14
O=c1cc(N2CCCCC2)c(-c2ccccc2)nn1Cc1ccc(Cl)cc1,0,0,0,8,-3,-2
O=[N+]([O-])c1cc(CN2CCCC2)c2cccnc2c1O,/,54*,7,-14,/,/
CCOC(=O)c1c(C)[nH]c(C)c1S(=O)(=O)N(C)CC(=O)Nc1cc(C)ccc1OC,-2,-3,4,26*,3,1
CCCCN(CCCC)CCNC(=O)c1cn(CC)c2ccc(S(=O)(=O)N3CCc4ccccc4C3)cc2c1=O,3,-9,7,59*,-6,0
COc1ccccc1NCCC(=O)OCC(=O)Nc1ccccc1Cl,2,-1,/,/,-7,10
CNC(=O)COC(=O)c1ccc(NC(=O)CC#N)cc1,-4,1,-1,-1,1,3
CC1(c2ccccc2)NC(=O)N(CC(=O)Nc2ccc(N3CCOCC3)cc2N2CCOCC2)C1=O (configuration not stated),-7,0,-1,-1,-4,5
Cc1ccc(C(=O)Nc2nc(C)c(C(=O)N(C)C)s2)o1,6,-5,4,3,3,1
CCN(CC)CCN1C(=O)C(=O)/C(=C(/O)c2c(C)[nH]c(C(=O)OC)c2C)C1c1ccccc1OC (configuration not stated),1,-2,2,1,0,-4
